Assay results taken from article PMC6117112 (ACS chemical biology, 2018).
Read-outs that look alike come from different tables or passages of the source. Values belong to the molecule of their own block, whether it stands above or below them.

Key:
mitochondria = conditions: cited from earlier work
[1] = MTT cytotoxicity assay in A549 cells, in the dark; assay type: cell-based; conditions: human
[2] = assay type: cell-based; conditions: human, A549 cells
A549 cells = assay: Mitochondrial bioenergetics; assay type: cell-based, human
Procedure, shortened: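 Seeded 20,000 cells/well 24 h before, then 4 h with vehicle (0.4% DMSO) or test compound (0.1, 1.0, 10 μM). One plate blue-LED illuminated 1 h at 37 °C, the other kept dark. XF base medium with 1 mM pyruvate, 2 mM glutamine, 25 mM glucose, pH 7.4; 30 min at 37 °C, no CO2. OCR over 80 min after oligomycin, FCCP, then rotenone/antimycin A (each 1.0 μM). Three experiments × 8 replicates; mean ±SEM; one-way ANOVA, Tukey.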

[3] = assay type: cell-based; conditions: human, HUVECs (human umbilical vein endothelial cells)
[4] = MTT cytotoxicity assay in HUVECs, in the dark; assay type: cell-based, human; conditions: human, HUVECs (human umbilical vein endothelial cells)
HUVECs = assay: MTT cytotoxicity assay in HUVECs, in the dark; assay type: cell-based, human; conditions: HUVECs, non-illuminated
[5] = 10 μM, after 1 h of illumination to induce CO release

Compound: O=c1c(O)c(-c2ccc(O)c(O)c2)oc2cc(O)cc(O)c12 [quercetin]
- effect on mitochondrial bioenergetics (mitochondria): increases basal respiration, maximal respiration, ATP-linked respiration and the reserve capacity of mitochondria

- IC50 [2]: 4.6 ± 3.6 µM
- IC50 [3]: 3.78 ± 1.5 µM
Compound: O=C(NCC[P+](c1ccccc1)(c1ccccc1)c1ccccc1)c1ccc(-c2oc3cc4ccccc4cc3c(=O)c2O)cc1.[Br-] [Compound 2, (2-(4-(3-hydroxy-4-oxo-4H-benzo[g]chromen-2-yl)benzamido)ethyl)triphenylphosphonium bromide]
- IC50 [1]: 14.1 ± 2.7 µM
- ATP production (OCR) (A549 cells; [5]): decreased
- basal respiration (OCR) (A549 cells; [5]): decreased
- maximal respiration (OCR) (A549 cells; [5]): decreased
- reserve capacity (OCR) (A549 cells; [5]): decreased
- concentration needed to produce significant changes in bioenergetics parameters (A549 cells; light-triggered CO release): 10 µM
- IC50 [4]: 1.51 ± 1.4 µM

- IC50 [3]: > 100 µM
Compound: O=C(NCC[P+](c1ccccc1)(c1ccccc1)c1ccccc1)c1ccc(C(=O)Oc2cc3ccccc3cc2C(=O)O)cc1.[Br-] [Compound 4, (2-(4-(((3-carboxynaphthalen-2-yl)oxy)carbonyl)benzamido)ethyl)triphenylphosphonium bromide]
- IC50 [1]: > 100 µM
- cytotoxicity (MTT), result in words (HUVECs): no cytotoxicity

Compound: O=c1cc(-c2ccccc2)oc2cc(O)c(O)c(O)c12 [baicalein]
- effect on mitochondrial bioenergetics (mitochondria): decreases ATP-production via uncoupling of mitochondrial membranes

Compound: O=C(NCCCCCCCC[P+](c1ccccc1)(c1ccccc1)c1ccccc1)c1ccc(-c2oc3cc4ccccc4cc3c(=O)c2O)cc1 [Compound 3, (8-(4-(3-hydroxy-4-oxo-4H-benzo[g]chromen-2-yl)benzamido)octyl)triphenylphosphonium bromide]
- IC50 [1]: 8.48 ± 4 µM
- IC50 [4]: 8.4 ± 3.6 µM

- IC50 [3]: > 100 µM
Compound: O=C(O)CC[P+](c1ccccc1)(c1ccccc1)c1ccccc1.[Br-] [TPPBr, 2-carboxyethyl-triphenylphosphonium bromide, reference compound]
- IC50 [1]: > 100 µM
- changes in the mitochondrial bioenergetics profile (A549 cells; 0.1–10 μM, illuminated or non-illuminated cells): no significant changes
- IC50 [4]: > 100 µM

Compound: O=C(NCCCCCCCC[P+](c1ccccc1)(c1ccccc1)c1ccccc1)c1ccc(C(=O)Oc2cc3ccccc3cc2C(=O)O)cc1 [Compound 5, (8-(4-(((3-carboxynaphthalen-2-yl)oxy)carbonyl)benzamido)octyl)triphenylphosphonium bromide]
- IC50 [1]: 69.1 ± 11 µM
- IC50 [4]: 90 ± 7.5 µM
